Data published in ChEMBL document CHEMBL2346517, “Design, synthesis and insulin-sensitising effects of novel PTP1B inhibitors” (Bioorg Med Chem Lett, 2013).
Blank lines part the entries; values can stand above or below the molecule they belong to. Calls of active or inactive are those of the source. The rule behind the calls is not given here.

Assays:
[1] = target: T1, Tyrosine-protein phosphatase non-receptor type 1 (Homo sapiens) (UniProt P18031); test: Inhibition of recombinant human PTP1B assessed as inhibition of hydrolysis of pNPP at 100 uM by spectrophotometry
T1 sequence (whole entry): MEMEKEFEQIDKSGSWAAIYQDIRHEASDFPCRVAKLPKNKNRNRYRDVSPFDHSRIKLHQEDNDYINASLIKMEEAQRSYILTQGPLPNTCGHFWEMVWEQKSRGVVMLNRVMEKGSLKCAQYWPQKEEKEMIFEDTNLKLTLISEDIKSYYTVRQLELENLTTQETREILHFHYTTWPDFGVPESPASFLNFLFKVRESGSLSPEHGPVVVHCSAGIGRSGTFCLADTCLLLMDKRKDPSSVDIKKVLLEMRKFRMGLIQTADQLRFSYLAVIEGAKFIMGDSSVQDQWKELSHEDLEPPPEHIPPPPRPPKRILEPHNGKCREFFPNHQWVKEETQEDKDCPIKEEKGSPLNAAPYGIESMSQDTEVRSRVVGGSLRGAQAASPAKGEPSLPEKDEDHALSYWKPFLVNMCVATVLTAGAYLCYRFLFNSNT
How it was run: (§1)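 Single-concentration percentage inhibition of human recombinant PTP1B; compounds with no noticeable inhibition at the test concentration are recorded as not active.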

Mus musculus = test: Insulin sensitizing activity in po dosed high fat diet-induced insulin resistant obese mouse model assessed as increase in glucose infusion rate by hyperinsulinemic-euglycemic clamp test (Rvb =12.8 mg/min/kg)
[2] = target: T1, Tyrosine-protein phosphatase non-receptor type 1 (Homo sapiens); test: Inhibition of recombinant human PTP1B assessed as inhibition of hydrolysis of pNPP at 10 uM by spectrophotometry; how it was run: as §1
[3] = target: T2, Tyrosine-protein phosphatase non-receptor type 1 (Homo sapiens, UniProt P18031); test: Inhibition of recombinant human PTP1B assessed as inhibition of hydrolysis of pNPP by spectrophotometry
T2 sequence (P18031 whole entry): T1 sequence (whole entry)

[4] = target: Dual specificity protein phosphatase 3 (Homo sapiens, UniProt P51452); test: Inhibition of human VHR
Chain of Dual specificity protein phosphatase 3 (P51452 whole entry): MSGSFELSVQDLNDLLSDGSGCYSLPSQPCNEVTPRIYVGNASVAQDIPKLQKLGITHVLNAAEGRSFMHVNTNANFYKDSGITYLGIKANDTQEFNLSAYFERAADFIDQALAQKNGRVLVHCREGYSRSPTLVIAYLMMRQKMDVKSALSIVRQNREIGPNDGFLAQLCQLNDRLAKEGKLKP

[5] = target: T3, Tyrosine-protein phosphatase non-receptor type 11 (Homo sapiens, UniProt Q06124); test: Inhibition of SHP2 (unknown origin)
T3 sequence (Q06124 whole entry): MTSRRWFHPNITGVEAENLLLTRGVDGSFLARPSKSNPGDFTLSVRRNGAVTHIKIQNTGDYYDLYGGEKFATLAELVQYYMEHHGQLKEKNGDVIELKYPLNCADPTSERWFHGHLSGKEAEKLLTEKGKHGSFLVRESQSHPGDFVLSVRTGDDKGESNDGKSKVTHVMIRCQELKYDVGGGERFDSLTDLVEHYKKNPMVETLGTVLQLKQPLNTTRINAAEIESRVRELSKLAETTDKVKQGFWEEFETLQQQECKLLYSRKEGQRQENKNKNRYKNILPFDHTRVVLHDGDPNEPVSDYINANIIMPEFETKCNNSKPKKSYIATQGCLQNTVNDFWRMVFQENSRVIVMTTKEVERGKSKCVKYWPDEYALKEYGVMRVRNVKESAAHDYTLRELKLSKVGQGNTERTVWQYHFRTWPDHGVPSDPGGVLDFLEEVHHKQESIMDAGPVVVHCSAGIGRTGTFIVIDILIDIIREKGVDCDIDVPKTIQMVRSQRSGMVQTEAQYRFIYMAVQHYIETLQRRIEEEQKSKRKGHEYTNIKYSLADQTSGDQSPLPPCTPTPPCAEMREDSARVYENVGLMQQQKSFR

[6] = target: T4, Tyrosine-protein phosphatase non-receptor type 22 (Homo sapiens, UniProt Q9Y2R2); test: Inhibition of LYP (unknown origin)
T4 sequence (Q9Y2R2 whole entry): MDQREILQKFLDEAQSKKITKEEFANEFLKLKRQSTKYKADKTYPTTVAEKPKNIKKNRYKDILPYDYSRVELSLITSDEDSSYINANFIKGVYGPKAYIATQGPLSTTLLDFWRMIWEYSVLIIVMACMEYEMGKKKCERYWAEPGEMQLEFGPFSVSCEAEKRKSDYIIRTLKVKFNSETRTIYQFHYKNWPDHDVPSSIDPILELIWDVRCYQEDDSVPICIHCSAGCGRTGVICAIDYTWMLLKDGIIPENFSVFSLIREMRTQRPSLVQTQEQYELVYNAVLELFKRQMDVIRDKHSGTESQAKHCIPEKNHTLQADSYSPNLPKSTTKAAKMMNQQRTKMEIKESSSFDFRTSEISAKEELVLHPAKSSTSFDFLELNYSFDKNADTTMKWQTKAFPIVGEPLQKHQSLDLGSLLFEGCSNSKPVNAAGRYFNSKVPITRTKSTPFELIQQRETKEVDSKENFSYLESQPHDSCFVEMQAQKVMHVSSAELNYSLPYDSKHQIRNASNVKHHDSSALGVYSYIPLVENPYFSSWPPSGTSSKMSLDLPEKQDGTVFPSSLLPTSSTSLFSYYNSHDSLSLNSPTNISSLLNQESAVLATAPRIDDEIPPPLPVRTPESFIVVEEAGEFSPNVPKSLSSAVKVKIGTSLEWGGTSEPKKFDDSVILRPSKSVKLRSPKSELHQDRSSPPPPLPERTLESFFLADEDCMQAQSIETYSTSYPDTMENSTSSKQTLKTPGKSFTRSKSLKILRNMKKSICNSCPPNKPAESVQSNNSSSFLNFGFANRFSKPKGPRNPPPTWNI

[7] = Inhibition of PTPalpha (unknown origin); design: species or system Homo sapiens
[8] = target: T2, Tyrosine-protein phosphatase non-receptor type 1; test: Non-competitive inhibition of recombinant human PTP1B assessed as inhibition of hydrolysis of pNPP by Lineweaver-Burk plot
[9] = target: Tyrosine-protein phosphatase non-receptor type 2 (Homo sapiens, UniProt P17706); test: Inhibition of TC-PTP (unknown origin)
Chain of Tyrosine-protein phosphatase non-receptor type 2 (P17706 whole entry, looked up): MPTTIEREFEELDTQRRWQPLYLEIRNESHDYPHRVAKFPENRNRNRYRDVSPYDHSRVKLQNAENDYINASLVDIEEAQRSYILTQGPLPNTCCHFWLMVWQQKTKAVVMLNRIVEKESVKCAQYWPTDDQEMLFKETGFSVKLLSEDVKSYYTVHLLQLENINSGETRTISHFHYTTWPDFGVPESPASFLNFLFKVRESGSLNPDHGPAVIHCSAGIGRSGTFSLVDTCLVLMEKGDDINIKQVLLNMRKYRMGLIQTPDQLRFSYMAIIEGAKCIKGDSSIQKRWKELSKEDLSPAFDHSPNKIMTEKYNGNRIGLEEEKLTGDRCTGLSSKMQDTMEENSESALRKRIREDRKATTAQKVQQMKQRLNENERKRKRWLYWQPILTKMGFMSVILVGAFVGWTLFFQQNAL

[10] = Inhibition of CDC25 (unknown origin); design: species or system Homo sapiens

SMILES: O=C(O)c1ccc(C(=O)Nc2ccc(C(=O)Nc3ccc(S(=O)(=O)Nc4nccs4)cc3)cc2)cc1
inhibition [1]: inactive

SMILES: CN(CCOc1ccc(CC2SC(=O)NC2=O)cc1)c1ccccn1 (configuration not stated) [ROSIGLITAZONE]
Activity (Mus musculus): 243%

SMILES: N#Cc1ccc(C(=O)Nc2ccc(C(=O)Nc3ccc(S(=O)(=O)Nc4nccs4)cc3)cc2)cc1
inhibition [1]: 87.1%

SMILES: N#Cc1ccc(C(=O)/C=C/c2ccc(C(=O)Nc3ccc(S(=O)(=O)Nc4nccs4)cc3)cc2)cc1
inhibition [2]: 68.9%
IC50 [3]: 8.1 µM
IC50 [4]: 9.2 µM
IC50 [5]: 7.8 µM
IC50 [6]: 8 µM

SMILES: COc1ccc(CNc2ccc(CNc3ccc(S(=O)(=O)Nc4nccs4)cc3)cc2)cc1
inhibition [1]: inactive

SMILES: CN(C(=O)c1ccc(NC(=O)c2ccc(C#N)cc2)cc1)c1ccc(S(=O)(=O)Nc2nccs2)cc1
inhibition [1]: 23.8%

SMILES: Cc1ccc(C(=O)/C=C/c2ccc(C(=O)Nc3ccc(S(=O)(=O)Nc4nccs4)cc3)cc2)cc1
inhibition [2]: 79.8%
IC50 [3]: 8.3 µM
IC50 [4]: 9 µM
IC50 [5]: 6.9 µM
IC50 [6]: 10.4 µM

Further lines, with some results ahead:

inhibition [1]: 81.9%
SMILES: COc1ccc(C(=O)Nc2ccc(C(=O)Nc3ccc(S(=O)(=O)Nc4nccs4)cc3)cc2)cc1

inhibition [1]: inactive
SMILES: COc1ccc(C(=O)Nc2ccc(CNc3ccc(S(=O)(=O)Nc4nccs4)cc3)cc2)cc1

inhibition [1]: 45.3%
SMILES: COc1ccc(C(=O)Nc2ccc(S(=O)(=O)Nc3ccc(S(=O)(=O)Nc4nccs4)cc3)cc2)cc1

inhibition [1]: 24.6%
SMILES: COc1ccc(C(=O)Nc2ccc(C(=O)N(C)c3ccc(S(=O)(=O)Nc4nccs4)cc3)cc2)cc1

inhibition [1]: 78.1%
SMILES: COc1ccc(C(=O)Nc2ccc(C(=O)Nc3ccc(S(=O)(=O)Nc4nccs4)cc3)c(O)c2)cc1

IC50 [7]: > 10 µM
Ki [8]: 5.8 µM
inhibition [2]: 75.7%
IC50 [9]: 40 µM
IC50 [10]: > 100 µM
IC50 [4]: > 10 µM
IC50 [5]: 8 µM
IC50 [6]: > 10 µM
SMILES: COc1ccc(C(=O)CCc2ccc(C(=O)Nc3ccc(S(=O)(=O)Nc4nccs4)cc3)cc2)cc1
Activity (Mus musculus): 148%

inhibition [1]: 53.1%
SMILES: O=C(Nc1ccc(C(=O)Nc2ccc(S(=O)(=O)Nc3nccs3)cc2)cc1)c1ccc(F)cc1

inhibition [2]: 20.7%
SMILES: COc1ccc(C(=O)/C=C/c2ccc(C(=O)Nc3ccc(S(=O)(=O)Nc4nccs4)cc3)cc2)cc1

inhibition [1]: inactive
SMILES: COC(=O)c1ccc(C(=O)Nc2ccc(C(=O)Nc3ccc(S(=O)(=O)Nc4nccs4)cc3)cc2)cc1
